System: U2OS
Experiment: Multiplex assay against U2OS
Assay type: toxicity, cell-based
Settings: human
In short: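 Per cents of healthy-nucleus cells form the tubulin, mitochondrial-mass and membrane-permeability phenotype values. Live cells were stained at seeding with Hoechst33342, BioTracker Green Microtubule Cytoskeleton Dye, MitoTracker Red and Annexin V Alexa Fluor 680. After compound addition they were imaged on a CQ1 microscope at 37°C and 5% CO2, and CellPathfinder machine-learning gating split them into Hoechst high-intensity objects or normal cells, normal cells into healthy, pyknosed or fragmented nuclei, and pyknosed cells into mitotic or apoptotic.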

[1] = 12 h, 1 µM, compound concentration 1 uM, replicate 1
[2] = 12 h, 1 µM, compound concentration 1 uM, replicate 2
[3] = 12 h, 10 µM, compound concentration 10 uM, replicate 1
[4] = 12 h, 10 µM, compound concentration 10 uM, replicate 2
[5] = 24 h, 1 µM, compound concentration 1 uM, replicate 1
[6] = 24 h, 1 µM, compound concentration 1 uM, replicate 2
[7] = 24 h, 10 µM, compound concentration 10 uM, replicate 1
[8] = 24 h, 10 µM, compound concentration 10 uM, replicate 2
[9] = 48 h, 1 µM, compound concentration 1 uM, replicate 1
[10] = 48 h, 1 µM, compound concentration 1 uM, replicate 2
[11] = 48 h, 10 µM, compound concentration 10 uM, replicate 1
[12] = 48 h, 10 µM, compound concentration 10 uM, replicate 2

With COc1ccccc1N1CCN(C[C@@H](C(=O)NC(C)(C)C)c2ccccc2)CC1.Cl.Cl as the compound, how does the “Population Apoptotic (%)” value [1] read?
The value was 73%.

What about the “Population Fragmented Nuclei (%)” value [1] of the same compound?
The value was 29%.

And the “Population Healthy Nuclei (%)” value [1]?
The value was 65%.

And the “Population Hoechst High Intensity Objects (%)” value [1]?
The value was 2%.

What about the “Population Membrane Permeable-Phenotype (%)” value [1] of the same compound?
The value was 5%.

And the “Population Mitochondria Different-Phenotype (%)” value [1]?
The value was 3%.

What about the “Population Mitotic Cells (%)” value [1] of the same compound?
Its value is 26%.

What about the “Population Normal (%)” value [1] of the same compound?
The value was 97%.

What about the “Population Pyknosed Nuclei (%)” value [1] of the same compound?
Its value is 5%.

What about the “Population Tubulin-Different-Phenotype (%)” value [1] of the same compound?
Its value is 1%.

What about the “Total Cell Count” value [1] of the same compound?
The value was 281.

What about the “Population Apoptotic (%)” value [2] of the same compound?
Its value is 66%.

And the “Population Fragmented Nuclei (%)” value [2]?
The value was 14%.

What about the “Population Healthy Nuclei (%)” value [2] of the same compound?
Its value is 80%.

What about the “Population Hoechst High Intensity Objects (%)” value [2] of the same compound?
Its value is 1%.

And the “Population Membrane Permeable-Phenotype (%)” value [2]?
The value was 7%.

And the “Population Mitochondria Different-Phenotype (%)” value [2]?
Its value is 2%.

What about the “Population Mitotic Cells (%)” value [2] of the same compound?
Its value is 33%.

And the “Population Normal (%)” value [2]?
Its value is 98%.

What about the “Population Tubulin-Different-Phenotype (%)” value [2] of the same compound?
Its value is 3%.

What about the “Total Cell Count” value [2] of the same compound?
The value was 114.

And the “Population Apoptotic (%)” value [3]?
The value was 46%.

What about the “Population Fragmented Nuclei (%)” value [3] of the same compound?
Its value is 35%.

What about the “Population Healthy Nuclei (%)” value [3] of the same compound?
The value was 49%.

What about the “Population Hoechst High Intensity Objects (%)” value [3] of the same compound?
Its value is 3%.

What about the “Population Membrane Permeable-Phenotype (%)” value [3] of the same compound?
Its value is 41%.

What about the “Population Mitochondria Different-Phenotype (%)” value [3] of the same compound?
The value was 41%.

And the “Population Mitotic Cells (%)” value [3]?
The value was 53%.

And the “Population Normal (%)” value [3]?
Its value is 96%.

And the “Population Pyknosed Nuclei (%)” value [3]?
Its value is 14%.

And the “Population Tubulin-Different-Phenotype (%)” value [3]?
Its value is 41%.

And the “Total Cell Count” value [3]?
The value was 226.

And the “Population Apoptotic (%)” value [4]?
The value was 50%.

And the “Population Fragmented Nuclei (%)” value [4]?
Its value is 17%.

And the “Population Healthy Nuclei (%)” value [4]?
Its value is 66%.

What about the “Population Hoechst High Intensity Objects (%)” value [4] of the same compound?
The value was 0%.

What about the “Population Membrane Permeable-Phenotype (%)” value [4] of the same compound?
The value was 49%.

What about the “Population Mitochondria Different-Phenotype (%)” value [4] of the same compound?
The value was 56%.

What about the “Population Mitotic Cells (%)” value [4] of the same compound?
Its value is 50%.

What about the “Population Normal (%)” value [4] of the same compound?
Its value is 99%.

And the “Population Pyknosed Nuclei (%)” value [4]?
Its value is 15%.

What about the “Population Tubulin-Different-Phenotype (%)” value [4] of the same compound?
Its value is 64%.

What about the “Total Cell Count” value [4] of the same compound?
The value was 102.

And the “Population Apoptotic (%)” value [5]?
The value was 68%.

What about the “Population Fragmented Nuclei (%)” value [5] of the same compound?
Its value is 29%.

And the “Population Healthy Nuclei (%)” value [5]?
The value was 62%.

And the “Population Hoechst High Intensity Objects (%)” value [5]?
Its value is 3%.

And the “Population Membrane Permeable-Phenotype (%)” value [5]?
The value was 7%.

And the “Population Mitochondria Different-Phenotype (%)” value [5]?
Its value is 1%.

What about the “Population Mitotic Cells (%)” value [5] of the same compound?
The value was 32%.

What about the “Population Normal (%)” value [5] of the same compound?
The value was 96%.

And the “Population Pyknosed Nuclei (%)” value [5]?
Its value is 8%.

And the “Population Tubulin-Different-Phenotype (%)” value [5]?
The value was 3%.

What about the “Total Cell Count” value [5] of the same compound?
Its value is 320.

And the “Population Apoptotic (%)” value [6]?
The value was 80%.

And the “Population Fragmented Nuclei (%)” value [6]?
The value was 16%.

And the “Population Healthy Nuclei (%)” value [6]?
Its value is 75%.

What about the “Population Membrane Permeable-Phenotype (%)” value [6] of the same compound?
The value was 5%.

What about the “Population Mitochondria Different-Phenotype (%)” value [6] of the same compound?
Its value is 6%.

And the “Population Mitotic Cells (%)” value [6]?
Its value is 20%.

What about the “Population Tubulin-Different-Phenotype (%)” value [6] of the same compound?
Its value is 2%.

And the “Total Cell Count” value [6]?
The value was 129.

What about the “Population Apoptotic (%)” value [7] of the same compound?
Its value is 61%.

And the “Population Fragmented Nuclei (%)” value [7]?
Its value is 38%.

What about the “Population Healthy Nuclei (%)” value [7] of the same compound?
The value was 42%.

And the “Population Hoechst High Intensity Objects (%)” value [7]?
The value was 5%.

What about the “Population Membrane Permeable-Phenotype (%)” value [7] of the same compound?
Its value is 20%.

What about the “Population Mitochondria Different-Phenotype (%)” value [7] of the same compound?
Its value is 33%.

What about the “Population Mitotic Cells (%)” value [7] of the same compound?
Its value is 38%.

And the “Population Normal (%)” value [7]?
The value was 94%.

And the “Population Pyknosed Nuclei (%)” value [7]?
Its value is 18%.

And the “Population Tubulin-Different-Phenotype (%)” value [7]?
The value was 25%.

And the “Total Cell Count” value [7]?
Its value is 235.

What about the “Population Apoptotic (%)” value [8] of the same compound?
The value was 70%.

What about the “Population Fragmented Nuclei (%)” value [8] of the same compound?
Its value is 20%.

And the “Population Healthy Nuclei (%)” value [8]?
The value was 63%.

And the “Population Membrane Permeable-Phenotype (%)” value [8]?
Its value is 39%.

What about the “Population Mitochondria Different-Phenotype (%)” value [8] of the same compound?
The value was 61%.

What about the “Population Mitotic Cells (%)” value [8] of the same compound?
The value was 29%.

And the “Population Pyknosed Nuclei (%)” value [8]?
The value was 15%.

What about the “Population Tubulin-Different-Phenotype (%)” value [8] of the same compound?
Its value is 52%.

What about the “Total Cell Count” value [8] of the same compound?
The value was 113.

What about the “Population Apoptotic (%)” value [9] of the same compound?
Its value is 78%.

What about the “Population Fragmented Nuclei (%)” value [9] of the same compound?
The value was 21%.

What about the “Population Healthy Nuclei (%)” value [9] of the same compound?
The value was 66%.

And the “Population Hoechst High Intensity Objects (%)” value [9]?
Its value is 2%.

What about the “Population Membrane Permeable-Phenotype (%)” value [9] of the same compound?
The value was 5%.

What about the “Population Mitochondria Different-Phenotype (%)” value [9] of the same compound?
Its value is 1%.

What about the “Population Mitotic Cells (%)” value [9] of the same compound?
The value was 22%.

And the “Population Normal (%)” value [9]?
The value was 97%.

And the “Population Pyknosed Nuclei (%)” value [9]?
Its value is 11%.

What about the “Population Tubulin-Different-Phenotype (%)” value [9] of the same compound?
The value was 1%.

And the “Total Cell Count” value [9]?
Its value is 452.

And the “Population Apoptotic (%)” value [10]?
Its value is 83%.

And the “Population Fragmented Nuclei (%)” value [10]?
Its value is 16%.

And the “Population Healthy Nuclei (%)” value [10]?
Its value is 72%.

What about the “Population Hoechst High Intensity Objects (%)” value [10] of the same compound?
Its value is 4%.

What about the “Population Membrane Permeable-Phenotype (%)” value [10] of the same compound?
The value was 7%.

What about the “Population Mitochondria Different-Phenotype (%)” value [10] of the same compound?
The value was 2%.

And the “Population Mitotic Cells (%)” value [10]?
The value was 16%.

And the “Population Normal (%)” value [10]?
Its value is 95%.

What about the “Population Tubulin-Different-Phenotype (%)” value [10] of the same compound?
Its value is 4%.

What about the “Total Cell Count” value [10] of the same compound?
Its value is 162.

And the “Population Apoptotic (%)” value [11]?
Its value is 58%.

And the “Population Fragmented Nuclei (%)” value [11]?
The value was 33%.

What about the “Population Healthy Nuclei (%)” value [11] of the same compound?
Its value is 44%.

And the “Population Hoechst High Intensity Objects (%)” value [11]?
Its value is 4%.

And the “Population Membrane Permeable-Phenotype (%)” value [11]?
The value was 28%.

What about the “Population Mitochondria Different-Phenotype (%)” value [11] of the same compound?
The value was 30%.

What about the “Population Mitotic Cells (%)” value [11] of the same compound?
The value was 41%.

And the “Population Normal (%)” value [11]?
Its value is 95%.

What about the “Population Pyknosed Nuclei (%)” value [11] of the same compound?
The value was 21%.

What about the “Population Tubulin-Different-Phenotype (%)” value [11] of the same compound?
Its value is 21%.

And the “Total Cell Count” value [11]?
The value was 271.

What about the “Population Apoptotic (%)” value [12] of the same compound?
Its value is 96%.

And the “Population Fragmented Nuclei (%)” value [12]?
The value was 18%.

What about the “Population Healthy Nuclei (%)” value [12] of the same compound?
The value was 58%.

And the “Population Hoechst High Intensity Objects (%)” value [12]?
The value was 8%.

What about the “Population Membrane Permeable-Phenotype (%)” value [12] of the same compound?
Its value is 43%.

What about the “Population Mitochondria Different-Phenotype (%)” value [12] of the same compound?
Its value is 29%.

What about the “Population Mitotic Cells (%)” value [12] of the same compound?
Its value is 4%.

And the “Population Normal (%)” value [12]?
Its value is 91%.

What about the “Population Pyknosed Nuclei (%)” value [12] of the same compound?
The value was 22%.

What about the “Population Tubulin-Different-Phenotype (%)” value [12] of the same compound?
Its value is 35%.

What about the “Total Cell Count” value [12] of the same compound?
Its value is 121.
